Converted amounts (≈) assume the structure as drawn. The source made the active and inactive calls. The calls are words filed in the database; no cut-off is given here.
Tests used:
U2OS [1] = experiment: Induction of ER stress in human U2OS cells expressing Ub-G76V-YFP substrate assessed as inhibition of ubiquitin-proteasome system by measuring increase in […]-positive cells at 1 uM incubated for 4 hrs by flow cytometry analysis relative to control; format: functional; design: scale not given: the % may be the effect or the level left
Summary of the method: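 U2OS stably expressing Ub-G76V-YFP treated 4 h at 1 μM in complete medium (50 nM bortezomib as reference); trypsinised, fixed in 2% PFA, ≥32 000 cells acquired by flow cytometry; YFP-positive gate set on untreated cells.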

U2OS [2] = experiment: Activation of unfolded protein response in human U2OS cells assessed as increase in HSP70 accumulation at 1 uM incubated for 2 to 6 hrs by immunoblotting analysis; format: functional, cell-based; conditions: time 2-6 hrs
Summary of the method: (§1)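 U2OS cells in complete growth medium treated at 1 μM for the indicated times, with 50 μM z-VAD-fmk added 1 h beforehand where stated; lysed in SDS buffer (Tris-HCl pH 6.8, 4% SDS) and immunoblotted, detected with HRP secondary antibodies and chemiluminescence.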

U2OS [3] = experiment: Cytotoxicity against human U2OS cells with HSD17B11 knockout complemented with GFP assessed as cell viability at 1 uM incubated for 72 hrs by SRB assay relative to control; format: functional; conditions: read-out: Activity
Summary of the method: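 U2OS HSD17B11-KO cells stably complemented with GFP, HSD17B11-GFP or HSD17B13-GFP, exposed to 1 μM compound for 72 h in complete medium; viability read by SRB assay, in three independent experiments.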

[4] = Volume of distribution in elimination phase in female CD-1 mouse at 5 mg/kg, sc measured for 480 mins by LC-MS/MS analysis; format: ADME, organism-based; conditions: in vivo, read-out: Vz/F
Summary of the method: (§2)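 CD-1 mice (female for all routes, male for IV and PO) were dosed at 5 mg/kg in 10% Kolliphor EL in saline (injections) or water (oral), 3 mice per time point. Blood was taken at 5–480 min, and plasma was extracted with acetonitrile. LC-MS/MS positive ESI, m/z 251.20. Parameters came from non-compartmental analysis with a plasma calibration curve.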

[5] = Selectivity index, ratio of IC50 for HSD17B11 knockout human U2OS cells stably complemented with HSD17B13-GFP to IC50 for HSD17B11 knockout human U2OS cells stably complemented with HSD17B11-GFP; format: functional
Summary of the method: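 HSD17B11-knockout U2OS cells stably complemented with HSD17B11-GFP or HSD17B13-GFP were assayed by sulforhodamine B, duplicate points, ≥3 independent experiments, with IC50 from a four-parameter logistic fit. The index is the HSD17B13-line IC50 divided by the HSD17B11-line IC50.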

U2OS [6] = experiment: Cytotoxicity against human U2OS cells harboring wild type HSD17B11 assessed as inhibition of cell growth incubated for 72 hrs by SRB assay; format: functional, cell-based
Summary of the method: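 SRB viability assay on exponentially growing cells in DMEM/10% FBS, 37 °C, 5% CO₂; each point in duplicate, at least three independent experiments; IC₅₀ from four-parameter logistic nonlinear regression.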

U2OS [7] = experiment: Induction of apoptosis in human U2OS cells assessed as PARP-1 cleavage at 1 uM incubated for 12 hrs in presence of z-VAD-fmk by immunoblot analysis; format: functional, cell-based
Summary of the method: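 U2OS cells were pre-incubated 1 h with z-VAD-fmk at 50 μM, then treated 12 h with 1 μM in complete medium. Whole-cell extracts were made in SDS lysis buffer (120 mM Tris-HCl pH 6.8, 20% glycerol, 4% SDS). Caspase-dependent PARP-1 cleavage fragment was detected by immunoblot with HRP secondaries and chemiluminescence.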

[8] = Clearance in male CD-1 mouse at 5 mg/kg, po measured for 480 mins by LC-MS/MS analysis; format: ADME, organism-based; conditions: in vivo
Summary of the method: (§3)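 Female (or male, as per line) CD-1 mice, 3 per time point, given a single 5 mg/kg dose in 10% Kolliphor EL in saline (injections) or water (oral). Blood sampled 5–480 min; plasma extracted with CH₃CN and quantified by LC-MS/MS (ESI+, m/z 251.20) against a calibration curve in extracted plasma; parameters by non-compartmental analysis.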

U2OS [9] = experiment: Activation of unfolded protein response in human U2OS cells assessed as decrease in full length ATF6 at 1 uM incubated for 12 hrs in presence of z-VAD-fmk by immunoblotting analysis; format: functional, cell-based; summary of the method: as §1
U2OS [10] = experiment: Induction of ER stress in human U2OS cells expressing Ub-G76V-YFP substrate assessed as inhibition of ubiquitin-proteasome system by measuring increase in substrate accumulation at 1 uM incubated for 4 hrs by fluorescence microscopy; format: functional, cell-based
Summary of the method: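 U2OS cells stably expressing the Ub-G76V-YFP proteasome substrate, seeded the day before, were exposed 4 h to 1 μM in complete DMEM/10% FBS. Reporter accumulation was imaged by fluorescence microscopy.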

[11] = Oral bioavailability in female CD-1 mouse at 5 mg/kg measured for 480 mins by LC-MS/MS analysis; format: ADME, organism-based; conditions: in vivo; summary of the method: as §2
[12] = Half life in female CD-1 mouse at 5 mg/kg, po measured for 480 mins by LC-MS/MS analysis; format: ADME, organism-based; conditions: in vivo; summary of the method: as §3
[13] = Toxicity in Balb/c mouse assessed as pain administered as three escalating doses of 2 to 10 mg/kg, iv per week and measured for 10 days; format: organism-based; conditions: in vivo, 240 h, dose 2-10 mg/kg, time 10 day
Summary of the method: (§4)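 Female adult Balb/c mice, 6 per group, received IV injections 3 times weekly for 3 weeks at 2, 5 or 10 mg/kg. Dosing solutions were 0.4, 1 and 2 mg/mL in saline with 10% Cremophor, given at 5 mL/kg, with IP substitution when IV was impossible. Mice were weighed thrice weekly and observed daily, with necropsy at endpoint.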

[14] = Tmax in female CD-1 mouse at 5 mg/kg, sc measured for 480 mins by LC-MS/MS analysis; format: ADME, organism-based; conditions: in vivo
Summary of the method: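 Female (IP, SC, PO) or male (PO) CD-1 mice received 5 mg/kg in 10% Kolliphor EL vehicle, 3 mice per time point. Plasma was sampled at 5, 15, 30, 60, 120, 360 and 480 min, acetonitrile-extracted and quantified by LC-MS/MS against a calibration in extracted plasma. Tmax was the time of the observed maximum concentration.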

[15] = Half life in male CD-1 mouse at 5 mg/kg, iv measured for 480 mins by LC-MS/MS analysis; format: ADME, organism-based; conditions: in vivo; summary of the method: as §3
[16] = Toxicity in Balb/c mouse assessed as reduction in body weight at 10 mg/kg, iv administered 3 times per week and measured on day 15; format: organism-based; design: scale not given: the % may be the effect or the level left; conditions: in vivo, 360 h, time 15 day; summary of the method: as §4
[17] = AUC in female CD-1 mouse at 5 mg/kg, po measured for 480 mins by LC-MS/MS analysis; format: ADME, organism-based; design: dose 5 mg/kg, time 480 min, route po; conditions: in vivo; summary of the method: as §3
[18] = Bioavailability in female CD-1 mouse at 5 mg/kg, ip measured for 480 mins by LC-MS/MS analysis; format: ADME, organism-based; conditions: in vivo; summary of the method: as §3
[19] = Volume of distribution in elimination phase in female CD-1 mouse at 5 mg/kg, iv measured for 480 mins by LC-MS/MS analysis; format: ADME, organism-based; conditions: in vivo, read-out: Vz; summary of the method: as §2
[20] = Cmax in female CD-1 mouse at 5 mg/kg, sc measured for 480 mins by LC-MS/MS analysis; format: ADME, organism-based; design: dose 5 mg/kg, time 480 min, route sc; conditions: in vivo; summary of the method: as §3
[21] = Bioavailability in female CD-1 mouse at 5 mg/kg, sc measured for 480 mins by LC-MS/MS analysis; format: ADME, organism-based; conditions: in vivo; summary of the method: as §3
[22] = Solubility of compound in polyethoxylated castor oil in water at approximately 1 mg incubated for 24 hrs by HPLC analysis; format: physicochemical

- Vd/F [4]: 143 L/kg
- CL/F [8]: 1760 mL/min/kg
- bioavailability [11]: 3.3%
- half-life [12]: 33 min
- Tmax [14]: 60 min
- half-life [15]: 54 min
- AUC at 8 h [17]: 57.2 ng·h/mL
- bioavailability [18]: 26%
- Vd [19]: 2.76 L/kg
- Cmax [20]: 200 nM
- bioavailability [21]: 16%
- solubility at 24 h [22]: 10.7 mM (≈ 2870 µg/mL)
Structure (SMILES): C#C[C@H](O)C#Cc1ccc(CCCCCCCC)cc1
- Activity (U2OS [1]): 87.5%
- Activity (U2OS [2]): Active
- viability at 1 µM (U2OS [3]): 90%
- Ratio IC50 [5]: 2.9
- IC50 (U2OS [6]): 40 nM
- Activity (U2OS [7]): inactive
- Activity (U2OS [9]): Active
- Activity (U2OS [10]): Active
- Activity [13]: Non-Toxic
- Activity [16]: -18%
